Published values from different studies.
Protocols differ between the studies behind these lines.
Read-out: cell growth or viability

SMILES | cell line | method | time | IC50 [µM]
Cc1ccc(S(=O)(=O)n2cc(CN3CCN(c4ccc(C(=O)NO)cc4)CC3)c3ccccc32)cc1 | LLC-PK1 |  | 48 h | 8.82
C=CC(=O)N1CCC[C@@H](n2nc(-c3ccc(Oc4ccccc4)cc3)c3c(N)ncnc32)C1 | SU-DHL-4 | resazurin | 72 h | 0.454
CCOc1ccc(C=Nn2c(-c3ccccc3)nc3ccc(Cl)cc3c2=O)cc1 | LLC-PK1 | MTT | 72 h | 136
NS(=O)(=O)c1ccc(-n2nc(-c3nnc(S)o3)cc2-c2ccccc2)cc1 | HT-29 | fluorescence | 48 h | 39.4
O=c1c2cc(Cl)ccc2nc(-c2ccccc2)n1N=Cc1cccc([N+](=O)[O-])c1 | LLC-PK1 | MTT | 72 h | 149
O=C(NO)c1ccc(NCc2cnc3ccccc3c2)cc1 | LLC-PK1 |  | 48 h | 9.38
CC(=O)O[C@@H]1CC[C@@]2(C)[C@@H](CC[C@]3(C)[C@@H]2C(=O)C=C2[C@@H]4[C@@H](C)[C@H](C)CC[C@]4(C)CC[C@]23C)[C@@]1(C)C(=O)O | Caco-2 | MTT | 6 h | 1.61
CCOc1ccc(C=Nn2c(-c3ccccc3)nc3ccc(Cl)cc3c2=O)cc1O | LLC-PK1 | MTT | 72 h | 342
Cc1nn(-c2ccc(S(=O)(=O)N3CCN(C)CC3)cc2)c2nn3nnnc3nc12 | HT-29 | MTT |  | 0.08
NS(=O)(=O)c1ccc(-n2nc(C(=O)NN3C(=O)c4ccccc4C3=O)cc2-c2ccccc2)cc1 | HT-29 | fluorescence | 48 h | 48.3
O=c1c2cc(Cl)ccc2nc(-c2ccccc2)n1N=Cc1ccc(F)cc1 | LLC-PK1 | MTT | 72 h | 86.7
Cc1ccc(S(=O)(=O)n2cc(CNc3ccc(C(=O)NO)cc3)c3ccccc32)cc1 | LLC-PK1 |  | 48 h | 9.99
O=c1c2cc(Cl)ccc2nc(-c2ccccc2)n1N=Cc1ccc([N+](=O)[O-])cc1 | LLC-PK1 | MTT | 72 h | 115
NS(=O)(=O)c1ccc(-n2nc(C(=O)NN=Cc3ccccc3O)cc2-c2ccccc2)cc1 | HT-29 | fluorescence | 48 h | 20
O=C(CCSSc1ccccc1/C=N/NC(=O)c1ccccc1)OC[C@H]1OC(O)[C@H](O)[C@@H](O)[C@@H]1O (some centres unmarked) | A2780 | MTT |  | 23
NS(=O)(=O)c1ccc(-n2nc(C(=O)NN=Cc3cccnc3)cc2-c2ccccc2)cc1 | HT-29 | fluorescence | 48 h | 32.3
O=c1c2cc(Cl)ccc2nc(-c2ccccc2)n1N=Cc1ccccc1Cl | LLC-PK1 | MTT | 72 h | 351
COc1cccc2c1C(=O)c1c(O)c3c(c(O)c1C2=O)C[C@@](O)(C(=O)CO)C[C@@H]3O[C@H]1C[C@H](N)[C@H](O)[C@H](C)O1 | SU-DHL-4 |  | 96 h | 0.00506
CC(=NNC(=O)c1cc(-c2ccccc2)n(-c2ccc(S(N)(=O)=O)cc2)n1)c1ccc(C)cc1 | HT-29 | fluorescence | 48 h | 21.8
COc1cccc(-c2cc(NCc3ccc4c(c3)OCO4)nc(N)n2)c1 | A2780 |  | 72 h | 0.0901
